Results reported in ChEMBL document CHEMBL1155616, “Ancistroealaines A and B, two new bioactive naphthylisoquinolines, and related naphthoic acids from Ancistrocladus ealaensis” (J Nat Prod, 2000).
Converted amounts (≈) assume the structure as drawn.

Experiments:
Plasmodium falciparum [1] = assay: Antiplasmodial activity against Plasmodium falciparum K1 in human erythrocytes by [3H]hypoxanthine uptake; assay type: functional, organism-based; settings: K1, 72 h
Procedure, shortened: (§1)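 [³H]hypoxanthine incorporation assay, modified. Infected human red cells were exposed to serial drug dilutions for 48 h at 37 °C under reduced O₂ and raised CO₂. [³H]hypoxanthine was then added and incubation continued for 24 h. Cells were harvested on glass-fibre filters and counted by liquid scintillation. IC50 was taken from the sigmoidal inhibition curve. Runs were in duplicate and repeated at least once.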

Plasmodium falciparum [2] = assay: Antiplasmodial activity against Plasmodium falciparum NF54 in human erythrocytes by [3H]hypoxanthine uptake; assay type: functional, organism-based; settings: NF54, 72 h; procedure, shortened: as §1
Trypanosoma cruzi = assay: Antitrypanosomal activity against galactosidase gene containing Trypanosoma cruzi Tulahuen C2C4 trypomastigotes in rat L6 cells after 4 days; assay type: functional, organism-based; settings: Tulahuen C2C4, L6, 96 h
Procedure, shortened: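 L-6 myoblasts were seeded at 2000 cells/well in RPMI 1640 with 10% FBS and 2 mM L-glutamine. After 24 h, 5000 trypomastigotes were added with serial drug dilutions. Plates were kept at 37 °C in 5% CO₂ for 4 days. CPRG/Nonidet substrate was added and colour read at 540 nm after 2–4 h. IC50 was taken from the sigmoidal inhibition curve.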

[3] = Cytotoxicity against rat L6 cells after 4 days; assay type: cell-based; settings: read-out: MIC
Procedure, shortened: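 Uninfected L-6 myoblasts were run in the same format as the T. cruzi assay: RPMI 1640 with 10% FBS and 2 mM L-glutamine, same serial drug dilution, 37 °C, 5% CO₂. The MIC was judged microscopically after 4 days.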

[4] = tested on: Trypanosoma brucei rhodesiense; assay: Antitrypanosomal activity against Trypanosoma brucei rhodesiense STIB900 by Alamar blue assay; assay type: functional, organism-based
Procedure, shortened: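 Bloodstream parasites were grown in Minimum Essential Medium with 2-mercaptoethanol and 15% heat-inactivated horse serum, with serial drug dilutions, for 72 h at 37 °C in 5% CO₂. Alamar Blue was then added for 2–4 h more, and fluorescence read at excitation 530 nm and emission 590 nm. Signal was expressed as % of control to give IC50.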

Leishmania donovani = assay: Antileishmanial activity against Leishmania donovani MHOM-ET-67/L82 amastigotes in mouse peritoneal macrophages; assay type: functional, organism-based
Procedure, shortened: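 Mouse peritoneal macrophages in RPMI 1640 with 10% heat-inactivated FBS were infected after 24 h with amastigotes at 3:1 (parasite:macrophage). Free parasites were removed at 4 h. Drug was added the next day and cells incubated for 96 h at 37 °C in 5% CO₂. Slides were MeOH-fixed and Giemsa-stained, and the infected/noninfected ratio counted microscopically as % of control. IC50 was obtained by linear regression.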

[5] = Cytotoxicity against mouse peritoneal macrophages; assay type: cell-based, Macrophage; settings: read-out: MIC

SMILES | IC50 (Plasmodium falciparum [1]) [µg/mL] | IC50 (Plasmodium falciparum [2]) [µg/mL] | IC50 (Trypanosoma cruzi) [µg/mL] | MCC at 96 h [3] [µg/mL] | IC50 [4] [µg/mL] | IC50 (Leishmania donovani) [µg/mL] | MCC [5] [µg/mL]
COc1cc(OC)c(-c2ccc(OC)c3c(OC)cc(C)cc23)c2c1C(C)=N[C@@H](C)C2 [ANCISTROEALAINE A] | 1.2 (≈ 2.86 µM) | 4 (≈ 9.53 µM) | 2.35 (≈ 5.6 µM) | > 90 | 3.46 (≈ 8.25 µM) | 4.1 (≈ 9.77 µM) | > 30
COc1cc(OC)c2c(c1-c1ccc(O)c3c(OC)cc(C)cc13)C[C@H](C)N[C@H]2C [ANCISTROEALAINE B] | 0.52 (≈ 1.28 µM) | 0.79 (≈ 1.94 µM) | 17.6 (≈ 43.2 µM) | 90 | 2.03 (≈ 4.98 µM) | 10 (≈ 24.5 µM) | > 30
Nc1nc(N)nc(Nc2ccc([As]3SCC(CO)S3)cc2)n1 (stereo unspecified) [MELARSOPROL] |  |  |  |  | 0.0063 |  | 
O=C(Cn1ccnc1[N+](=O)[O-])NCc1ccccc1 [BENZNIDAZOLE] |  |  | 0.3 (≈ 1.15 µM) |  |  |  | 
